Source: PubChem BioAssay (Broad Institute)
dFosB activator: activators of delta FosB homodimer, primary screen, biochemical, fluorescence polarization, TAMRA-CDK5 oligo, single point; Protein FosB (Mus musculus), P13346; purified delta FosB; percent of positive-control signal above neutral wells; activation, % at 25 µM; actives 0.99% (n = 340,000); AID 493131, 2011;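 active = mean activation above about 17%, with every replicate also reaching it, limit read from the data, passing the limit was not always enough; inconclusive = only one of the two conditions met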
SR-BI DiI-HDL act: activators of SR-BI mediated DiI-HDL uptake, primary screen, ldlA[mSR-BI] CHO cells, DiI fluorescence | 3 h; 100 = double the neutral-control signal | activation, % at 12.5 µM | actives 0.096% (n = 320,000) | AID 504775, 2011;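 active = mean replicate activation of at least 60% and every replicate at or above 60%; inconclusive = mean or all-replicate condition met, but not both; inactive = mean below 60% and not all replicates reaching 60%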;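 note: 0% = median plate neutral-control signal and 100% = twice that signal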
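Test system: SR-BI-overexpressing, LDLR-lacking CHO cells; Also added: labelled HDL, 10 µg/mL; Measured by: bottom-read cell fluorescence after medium removal, ex 550/em 595 nm; Timing: 3 h uptake period with compound, 37 °C; Buffer or medium: F12, 0.5% BSA, 25 mM HEPES; Doses: single compound concentration, delivered by pin transfer.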
SR-BI HDL uptake: inhibitors of SR-BI mediated HDL lipid uptake, primary screen, ldlA[mSR-BI] cells, fluorescence, single point; ldlA[mSR-BI] CHO cells, DiI-HDL uptake fluorescence, 3 h; actives 0.96% (n = 320,000); inhibition, % at 12.5 µM;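 active = mean replicate inhibition of at least 70% and a set share of replicates each scoring 70 or more; inconclusive = meets just one of the two criteria; inactive = fails both criteria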;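 note: 0% = median of neutral control wells and 100% = median of positive control wells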
Target sequence (Q61009 whole entry, looked up): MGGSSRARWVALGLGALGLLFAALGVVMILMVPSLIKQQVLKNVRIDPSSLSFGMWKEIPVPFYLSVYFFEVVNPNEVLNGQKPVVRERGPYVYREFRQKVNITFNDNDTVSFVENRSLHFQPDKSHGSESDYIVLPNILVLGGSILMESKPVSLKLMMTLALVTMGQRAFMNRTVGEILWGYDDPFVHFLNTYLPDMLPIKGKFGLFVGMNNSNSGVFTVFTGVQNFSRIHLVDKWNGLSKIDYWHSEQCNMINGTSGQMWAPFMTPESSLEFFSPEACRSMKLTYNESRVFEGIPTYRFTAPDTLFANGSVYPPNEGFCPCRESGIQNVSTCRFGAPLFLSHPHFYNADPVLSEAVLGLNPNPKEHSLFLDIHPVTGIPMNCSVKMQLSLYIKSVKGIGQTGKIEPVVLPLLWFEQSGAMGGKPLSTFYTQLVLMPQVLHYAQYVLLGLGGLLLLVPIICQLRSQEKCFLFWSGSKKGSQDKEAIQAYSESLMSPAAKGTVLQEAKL
CDK5 inh: inhibitors of human CDK5/p35 kinase, primary screen, biochemical, single concentration. Cyclin-dependent kinase 5 (Homo sapiens) + Cyclin-dependent kinase 5 activator 1 (Homo …. Recombinant CDK5/p35, ADP-Glo luminescence, 60 min. inhibition, % at 10 µM. actives 0.01% (n = 330,000). AID 488839, 2010;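 active = highest replicate inhibition of at least 50% and at least 75% of replicates reaching 50%; inconclusive = only one of the two criteria met; inactive = both criteria failed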;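 note: plate controls were DMSO neutral control for no effect and GW8510 at 10 µM for full effect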
* hit, by the source's call. Rows were chosen to be rich in hits. Some 2% of all compounds tested hit in one or more screens of this group.

For COc1ccc(-c2c(C#Cc3ccsc3)c3cc(-c4ccc5[nH]ccc5c4)ccc3n2C)cc1 the results were dFosB activator 17*, SR-BI DiI-HDL act -41, SR-BI HDL uptake 41 and CDK5 inh 0.
Screening Cc1cc(N/N=C/c2ccc3c(c2)OCO3)nc2ccccc12 returned dFosB activator 61*, SR-BI DiI-HDL act -9, SR-BI HDL uptake 9 and CDK5 inh 0.
For NC(N)=N/N=C/c1ccc(OCc2ccccc2)c(OCc2ccccc2)c1 the results were dFosB activator -311 and CDK5 inh -1.
C/C(=N\NC(=O)c1ccccc1O)c1c(O)cc(C)oc1=O was read as dFosB activator 2, SR-BI DiI-HDL act -101, SR-BI HDL uptake 101* and CDK5 inh -4.
Screening CCc1cc(Br)ccc1NC(=S)NCCc1ccccc1 returned dFosB activator -7, SR-BI DiI-HDL act -76, SR-BI HDL uptake 76* and CDK5 inh -4.
CCC(=O)N1CCN(c2ccc(NC(=O)c3cc4ccccc4o3)cc2Cl)CC1 was read as dFosB activator 0, SR-BI DiI-HDL act -79, SR-BI HDL uptake 79* and CDK5 inh 0.
`Cc1ccc(S(=O)(=O)N(CC(=O)NCC2CCCO2)Cc2ccc(F)cc2)cc1` (stereo not drawn) gave dFosB activator -6 and CDK5 inh 2.
Screening COc1cccc(/C=C/C2=CC(C)(C)NC(=S)N2)c1 returned dFosB activator -4, SR-BI DiI-HDL act -78, SR-BI HDL uptake 78* and CDK5 inh 2.
For CC(Nc1ccnc2cc(Cl)ccc12)c1ccc(S(N)(=O)=O)cc1 (stereo not drawn) the results were dFosB activator -8, SR-BI DiI-HDL act 9, SR-BI HDL uptake -9 and CDK5 inh -2.
For Oc1ccc(-c2nc3c4c(ncn3n2)-c2ccccc2CC42CCCC2)cc1 the results were dFosB activator 4, SR-BI DiI-HDL act -37, SR-BI HDL uptake 37 and CDK5 inh -3.
COc1ccc2c(-c3ccc(SC)cc3)c(-c3ccc(S(C)(=O)=O)cc3)sc2c1 was read as dFosB activator 4, SR-BI DiI-HDL act -81, SR-BI HDL uptake 81* and CDK5 inh 0.
Screening Cc1[nH]n(-c2ccccc2)c(=O)c1/C=N/NC(=O)c1cccc([N+](=O)[O-])c1 returned dFosB activator -2, SR-BI DiI-HDL act -112, SR-BI HDL uptake 112* and CDK5 inh 0.
Screening C#Cc1ccc2c(c1)COc1c3ccccc3nn1-2 returned dFosB activator 2, SR-BI DiI-HDL act -6, SR-BI HDL uptake 6 and CDK5 inh 1.
`CN(C)c1nc(SCCOC(=O)c2ccccc2)nc(N(C)C)n1` gave dFosB activator 1, SR-BI DiI-HDL act 3, SR-BI HDL uptake -3 and CDK5 inh -1.
Screening CC(=O)c1c(C)oc2ccc(NS(=O)(=O)c3ccc(C)cc3)cc12 returned dFosB activator -1 and CDK5 inh 1.
`COc1ccc(Cn2c(-c3ccccc3C)nc3c(c(=O)c4ccccc4n3C)c2=O)cc1` gave dFosB activator 2, SR-BI DiI-HDL act 0, SR-BI HDL uptake 0 and CDK5 inh 2.
Screening CCCCn1nnc(NC(=S)NC(=O)c2ccc(OCC)c([N+](=O)[O-])c2)n1 returned dFosB activator -11, SR-BI DiI-HDL act 6, SR-BI HDL uptake -6 and CDK5 inh -2.
`Cc1cccc(NC(=S)NNC(=O)c2ccccc2Br)c1` gave dFosB activator -7, SR-BI DiI-HDL act 8, SR-BI HDL uptake -8 and CDK5 inh 0.
Screening CC(C)Oc1ccc(C(=O)Nc2ccc(N3CCCC3)cc2)cc1 returned dFosB activator 13, SR-BI DiI-HDL act -75, SR-BI HDL uptake 75* and CDK5 inh 0.
Screening CCOC(=O)c1c(C)[nH]c(C)c1S(=O)(=O)N(C)CC(=O)NCc1ccc(F)cc1 returned dFosB activator -7, SR-BI DiI-HDL act 32, SR-BI HDL uptake -32 and CDK5 inh 1.
N#Cc1c(NC(=O)c2ccccc2)sc2c1CCCCC2 was read as dFosB activator 3, SR-BI DiI-HDL act -78, SR-BI HDL uptake 78* and CDK5 inh 1.
Screening Cc1ccc(NC(=O)c2ccc3c(SCC(=O)O)c4c(nc3c2)CCCC4)c(Br)c1 returned dFosB activator -18, SR-BI DiI-HDL act 10, SR-BI HDL uptake -10 and CDK5 inh 1.
Screening COc1ccccc1C(=O)C1CCCN(C(=O)c2cccc(-n3cccn3)c2)C1 (stereo not drawn) returned dFosB activator 2 and CDK5 inh -1.
`O=C(COc1ccc(Cl)cc1Cl)N1CCCN(C(=O)COc2ccc(Cl)cc2Cl)CC1` gave dFosB activator -10, SR-BI DiI-HDL act -85, SR-BI HDL uptake 85* and CDK5 inh -2.
Screening Brc1ccc(C2=Nc3cccc4cccc(c34)N2)o1 returned dFosB activator 23*, SR-BI DiI-HDL act -14 and SR-BI HDL uptake 14.
`O=C(Nc1ccc([N+](=O)[O-])cc1)Nc1ccc(OC(F)F)c(Cl)c1` gave dFosB activator -2, SR-BI DiI-HDL act -33, SR-BI HDL uptake 33 and CDK5 inh 0.
Screening N#CNC(=Nc1cccc(Cl)c1)Oc1ccccc1 returned dFosB activator -3, SR-BI DiI-HDL act 13, SR-BI HDL uptake -13 and CDK5 inh -2.
C[C@H]1CN(S(=O)C(C)(C)C)[C@H](CCO)/C1=C\c1ccccc1 (stereo partly drawn) was read as dFosB activator 6, SR-BI DiI-HDL act 16, SR-BI HDL uptake -16 and CDK5 inh 12.
COc1ccc(C(=O)Nc2cccc3cccnc23)cc1OC was read as dFosB activator -34, SR-BI DiI-HDL act -79, SR-BI HDL uptake 79* and CDK5 inh 0.
O=C(COC(=O)c1cc([N+](=O)[O-])ccc1N1CCOCC1)NCc1ccc(Cl)cc1Cl was read as dFosB activator -6, SR-BI DiI-HDL act -19, SR-BI HDL uptake 19 and CDK5 inh -1.
For CCN(CC)C(=O)c1sc(NC(=O)c2c(OC)cccc2OC)c(C#N)c1C the results were dFosB activator -2, SR-BI DiI-HDL act -85, SR-BI HDL uptake 94* and CDK5 inh 3.
For COc1ccc(Br)cc1/C=N/NC(=O)c1cccnc1 the results were dFosB activator -31, SR-BI DiI-HDL act -33, SR-BI HDL uptake 33 and CDK5 inh 0.
C/C(CC(=O)Nc1ccc(Cl)c(C(F)(F)F)c1)=N\NC(N)=S was read as dFosB activator -12, SR-BI DiI-HDL act -80, SR-BI HDL uptake 80* and CDK5 inh 0.
Cc1ccc(-c2nnn3c2nc(NCCc2ccc(S(N)(=O)=O)cc2)c2ccccc23)cc1 was read as dFosB activator 3, SR-BI DiI-HDL act 88*, SR-BI HDL uptake -88 and CDK5 inh 1.
Screening Cc1nn(C)c(NC(=O)c2ccc(Cl)cc2Cl)c1Br returned dFosB activator -1, SR-BI DiI-HDL act -11, SR-BI HDL uptake 11 and CDK5 inh 3.
